Published values collected from several papers.
Protocols differ between the studies behind these lines.
Target: Tyrosine-protein kinase Fyn (FYN, Homo sapiens, UniProt P06241)

Cc1cc(NC(=O)c2cccc(S(F)(F)(F)(F)F)c2)cc(-n2ccn3nc(-c4cccnc4)cc23)c1
remaining binding (cell-free assay, competition with immobilised ligand; 1 µM): 81.3%

Cc1ccc(C(=O)NCc2ccsc2)cc1C#Cc1cn(C(C)C)c2ncnc(N)c12
activity vs control (enzyme activity, inhibitor; 1 µM): 3%

COc1cccc(CNC(=O)c2nc3scc(COCc4ccc(C(=O)O)cc4)c3c(=O)[nH]2)c1
remaining binding (cell-free assay, competition with immobilised ligand; 1 µM): 81.1%

COc1cc2ncnc(Nc3ccc(Oc4ccccc4)c(C)c3C)c2cc1OC
inhibition (enzyme activity, inhibitor; 1 µM): 42%

CC(=O)Nc1c(C(C)=O)c(=O)n(C)c2nc(-c3ccc(Cl)cc3Cl)c(-c3ccc(Cl)cc3)cc12
remaining binding (cell-free assay, competition with immobilised ligand; 1 µM): 100%

C=CC(=O)Nc1cc(Nc2nccc(Nc3cc(Cl)c(F)cc3C(C)(C)O)n2)c(OC)cc1N1CC[C@@H](N(C)C)C1
inhibition (enzyme activity, inhibitor; 1 µM): 23%

Cc1cc(-n2nc(Cc3cc(F)cc(C(F)(F)F)c3)nc2C)ccc1C(N)=O
remaining binding (cell-free assay, competition with immobilised ligand; 1 µM): 100%

O=C1Nc2ccc(Cl)cc2C1=Cc1cc(Cl)c(O)c(Cl)c1
remaining signal (cell-free assay; 0.5 µM): 73%

Cc1cnc(NC2CCOCC2)nc1-n1cnc(C(=O)NC(CN)c2cc(F)cc(Cl)c2)c1 (centres unmarked)
remaining activity (enzyme activity, inhibitor, radiometric; 1 µM): 100%

CC(=O)c1c(NS(C)(=O)=O)c2cc(-c3ccc(Cl)cc3)c(-c3ccc(Cl)cc3Cl)nc2n(C)c1=O
remaining binding (cell-free assay, competition with immobilised ligand; 1 µM): 92%

O=C(Nc1cnn(-c2csc(C(=O)NC3COC3)c2)c1)Nc1c(F)cccc1Cl
remaining activity (enzyme activity, inhibitor; 5 µM): 90.3%

CCCOc1ccc(OC)c(F)c1C(=O)c1ccc(C(=O)N[C@@H]2CNC[C@H]2NC(=O)c2ccc3[nH]ncc3c2)cc1
remaining activity (enzyme activity, inhibitor; 10 µM): 69%

CC(C)(O)[C@H]1CC[C@H](Nc2ccc3ncc(-c4cccc(C(F)(F)F)c4)n3n2)CC1
remaining activity (enzyme activity, inhibitor; 1 µM): 22.4%

COc1cc2ncnc(Nc3ccc(F)c(Cl)c3)c2cc1OCCCN1CCOCC1
remaining signal (cell-free assay; 0.5 µM): 92.2%

CNc1cccc2cc(C(=O)Nc3ccc(C(=O)O)cc3)c(=O)[nH]c12
inhibition (enzyme activity, inhibitor; 10 µM): 6.9%

CCc1ccccc1C(=O)Nc1n[nH]c2c(C)c(F)c(C3C(C#N)=C(C)N(C)C(C)=C3C#N)cc12
remaining binding (cell-free assay, competition with immobilised ligand; 1 µM): 100%

CNC(=O)c1cc2c(Oc3ccc(NC(=O)C4(C(=O)Nc5ccc(F)cc5)CC4)cc3)ccnc2cc1OC
inhibition (enzyme activity, inhibitor, radiometric; 1 µM): 72%

COc1cc(Nc2c(C#N)cnc3cc(OCCCN4CCN(C)CC4)c(OC)cc23)c(Cl)cc1Cl
remaining signal (cell-free assay; 0.5 µM): 29.4%

CNC(=O)c1cc(Oc2ccc(NC(=O)Nc3ccc(Cl)c(C(F)(F)F)c3)cc2)ccn1
inhibition (enzyme activity, inhibitor; 0.3 µM): -22%

Cc1nc(C2CCN(C(=O)c3ccc(OC(F)(F)F)cc3N)CC2)c2ncc(N3CCN(C)CC3)cc2n1
remaining binding (cell-free assay, competition with immobilised ligand; 1 µM): 96%

Cc1cc(NC(=O)c2cccc3cc(-c4cccc5[nH]nc(N)c45)ccc23)ccc1F
activity vs control (enzyme activity, inhibitor; 0.1 µM): 88%

CCN(CC)CCNC(=O)c1c(C)[nH]c(/C=C2\C(=O)Nc3ccc(F)cc32)c1C
inhibition (enzyme activity, inhibitor; 10 µM): 89%

CC(C)(C)c1nc(-c2cccc(NS(=O)(=O)c3c(F)cccc3F)c2F)c(-c2ccnc(N)n2)s1
remaining activity (enzyme activity, inhibitor, radiometric; 1 µM): 36%

O=C1c2ccccc2-c2n[nH]c3cccc1c23
activity vs control (enzyme activity, inhibitor; 0.5 µM): 93.2%

CNCc1ccc(-c2cc(-c3nc(-c4ccc(S(=O)(=O)C(C)C)cc4)cnc3N)on2)cc1
inhibition (enzyme activity, inhibitor; 0.4 µM): 9%

O=c1c2ccccc2[nH]c(=S)n1CCN1CCC(=C(c2ccc(F)cc2)c2ccc(F)cc2)CC1
remaining activity (enzyme activity, inhibitor; 0.5 µM): 102%

Cn1cnc(Br)c1C1=CN(c2ncnc3[nH]cnc23)CCS1
inhibition (enzyme activity, inhibitor, radiometric; 2 µM): 44%

O=c1cc(-c2cccc3c2Sc2ccccc2S3)oc(N2CCOCC2)c1
remaining activity (enzyme activity, inhibitor; 0.5 µM): 88.6%

CC(C)c1ccc(NC(=O)c2cccs2)c(-c2nc3ccccc3[nH]c2=O)c1
activity vs control (enzyme activity, inhibitor; 1 µM): 103%

COc1cccc2c(NCc3ccccc3)nc(-n3c(N)nc4ccccc43)nc12
inhibition (target engagement in cells, inhibitor, chemoproteomics; 20 mM): -15.9%

CN([C@@H]1CCc2c(CC(=O)O)c3cc(S(C)(=O)=O)ccc3n2C1)S(=O)(=O)c1ccc(F)cc1
remaining binding (cell-free assay, competition with immobilised ligand; 1 µM): 99%

Nc1ncnc2occ(-c3ccc(NC(=O)Nc4cc(C(F)(F)F)ccc4F)cc3)c12
remaining activity (enzyme activity, inhibitor; 20 µM): 2.8%
